Data reported in ChEMBL document CHEMBL4602705, “Discovery of N-Cyano-sulfoximineurea Derivatives as Potent and Orally Bioavailable NLRP3 Inflammasome Inhibitors” (ACS Med Chem Lett, 2020).

Legend:
[1] = Half life in C57/BL6 mouse at 3 mg/kg, po measured up to 24 hrs by LC-MS/MS analysis; assay type: ADME, organism-based; details: in vivo
How it was run: (§1)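 Mouse PK, composite design, n = 3 per time point, mean values. Dosed 3 mg/kg po in 1% Tween 80 + 99% (0.5%) methyl cellulose in water; 1 mg/kg iv in 5% NMP + 5% solutol + 90% normal saline for bioavailability reference.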

[2] = AUC in C57/BL6 mouse at 3 mg/kg, po measured up to 24 hrs by LC-MS/MS analysis; assay type: ADME, organism-based; design: dose 3 mg/kg, time < 24 hr, route oral; details: in vivo; how it was run: as §1
[3] = Oral bioavailability in C57/BL6 mouse at 3 mg/kg measured up to 24 hrs by LC-MS/MS analysis; assay type: ADME, organism-based; details: in vivo; how it was run: as §1
[4] = molecular target: T1, NACHT, LRR and PYD domains-containing protein 3 (Homo sapiens, UniProt Q96P20); experiment: Inhibition of NLRP3 inflammasome activation in LPS-primed human THP1 cells assessed as reduction in IL-1beta level preincubated for 1 hr followed by addition of ATP and nigericin further incubated for 1 hrs and measured post ATP addition 1 hr by ELISA method; assay type: cell-based, THP-1
[5] = molecular target: T1, NACHT, LRR and PYD domains-containing protein 3; experiment: Inhibition of NLRP3 inflammasome activation in LPS-primed human THP1 cells assessed as reduction in IL-1beta level at 1 uM preincubated for 1 hr followed by addition of ATP and nigericin further incubated for 1 hrs and measured post ATP addition 1 hr by ELISA method relative to control; assay type: cell-based; details: THP-1
Mus musculus = experiment: Inhibition of LPS-induced serum IL-1beta production in C57/BL6 mouse at 10 mg/kg, po post-challenge with LPS for 2 hrs followed by ATP-challenge and measured after 30 mins by ELISA method relative to control; assay type: functional
How it was run: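 Acute LPS+ATP challenge model in female C57BL/6 mice, n = 6/group; single oral dose 10 mg/kg in 1% Tween 80 and 99% methyl cellulose (0.5%); IL-1β compared with vehicle control; error bars SEM.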

T1 sequence (Q96P20 whole entry, the tested form may be a part): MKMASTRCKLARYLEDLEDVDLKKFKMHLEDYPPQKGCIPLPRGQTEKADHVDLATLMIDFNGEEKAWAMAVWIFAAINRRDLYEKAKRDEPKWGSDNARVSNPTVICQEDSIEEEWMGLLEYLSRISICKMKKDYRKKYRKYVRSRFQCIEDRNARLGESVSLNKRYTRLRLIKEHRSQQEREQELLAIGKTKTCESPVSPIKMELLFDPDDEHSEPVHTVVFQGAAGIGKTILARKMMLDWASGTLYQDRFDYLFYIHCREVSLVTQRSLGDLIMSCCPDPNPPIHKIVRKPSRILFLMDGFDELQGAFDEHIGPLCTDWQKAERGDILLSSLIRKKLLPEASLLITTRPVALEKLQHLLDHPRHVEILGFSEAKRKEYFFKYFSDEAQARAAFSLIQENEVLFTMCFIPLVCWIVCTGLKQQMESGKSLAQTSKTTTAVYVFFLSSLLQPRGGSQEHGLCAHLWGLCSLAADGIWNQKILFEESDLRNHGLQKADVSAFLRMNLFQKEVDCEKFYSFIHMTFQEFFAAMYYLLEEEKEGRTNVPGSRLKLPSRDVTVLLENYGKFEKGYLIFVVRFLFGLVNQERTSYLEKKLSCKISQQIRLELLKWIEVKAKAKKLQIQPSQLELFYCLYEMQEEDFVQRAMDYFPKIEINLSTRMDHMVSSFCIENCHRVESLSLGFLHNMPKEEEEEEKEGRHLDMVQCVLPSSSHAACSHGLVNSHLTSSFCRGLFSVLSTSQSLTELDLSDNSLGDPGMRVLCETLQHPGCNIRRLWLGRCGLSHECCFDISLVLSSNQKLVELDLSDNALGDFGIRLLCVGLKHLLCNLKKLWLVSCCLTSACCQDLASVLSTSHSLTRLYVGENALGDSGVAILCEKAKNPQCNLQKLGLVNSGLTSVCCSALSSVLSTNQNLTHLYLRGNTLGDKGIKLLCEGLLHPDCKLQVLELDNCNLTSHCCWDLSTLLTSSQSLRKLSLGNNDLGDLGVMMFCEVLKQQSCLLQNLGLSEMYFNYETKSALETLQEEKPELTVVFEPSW

N#CN=S(=O)(NC(=O)Nc1c2c(cc3c1CCC3)CCC2)c1ccc(C#N)cc1 (stereo unspecified)
half-life [1]: 1.03 h | AUC at 24 h [2]: 800 ng·h/mL | bioavailability [3]: 27%

CON=S(=O)(NC(=O)Nc1c2c(cc3c1CCC3)CCC2)c1ccc(C)cc1 (stereo unspecified)
IC50 [4]: > 1000 nM

Cc1ccc(S(=O)(=NC(N)=O)NC(=O)Nc2c3c(cc4c2CCC4)CCC3)cc1 (stereo unspecified)
IC50 [4]: > 1000 nM

O=C(Nc1c2c(cc3c1CCC3)CCC2)NC1(c2ccccc2)COC1
IC50 [4]: > 1000 nM

O=C(Nc1c2c(cc3c1CCC3)CCC2)NC(c1ccccc1)C(F)(F)F (stereo unspecified)
IC50 [4]: > 1000 nM | inhibition [5]: < 50%

Cc1ccc(S(=O)(=NCC(F)(F)F)NC(=O)Nc2c3c(cc4c2CCC4)CCC3)cc1 (stereo unspecified)
IC50 [4]: > 1000 nM

CN=S(=O)(NC(=O)Nc1c2c(cc3c1CCC3)CCC2)c1ccc(C)cc1 (stereo unspecified)
IC50 [4]: > 1000 nM

Cc1ccc(S(=O)(=O)NC(=O)C(=O)c2c3c(cc4c2CCC4)CCC3)cc1
IC50 [4]: > 1000 nM

Cc1ccc(S(=O)(=NC#N)NC(=O)Nc2c3c(cc4c2CCC4)CCC3)cc1 (stereo unspecified)
inhibition in vivo at 10 mg/kg (Mus musculus): 44% | half-life [1]: 2.91 h | AUC at 24 h [2]: 4200 ng·h/mL | bioavailability [3]: 56%

CCOC(=O)N=S(=O)(NC(=O)Nc1c2c(cc3c1CCC3)CCC2)c1ccc(C)cc1 (stereo unspecified)
IC50 [4]: > 1000 nM

Cc1ccc(S(=O)(=NC#N)NC(=O)Nc2c3c(cc4c2CCC4)CCC3)cc1F (stereo unspecified)
inhibition in vivo at 10 mg/kg (Mus musculus): 50% | half-life [1]: 2.38 h | AUC at 24 h [2]: 3200 ng·h/mL | bioavailability [3]: 59%

Cc1ccc(S(=O)(=O)N/C(=N\C#N)Nc2c3c(cc4c2CCC4)CCC3)cc1
IC50 [4]: > 1000 nM

Cc1ccc(S(=O)(=O)NS(=O)(=O)Nc2c3c(cc4c2CCC4)CCC3)cc1
IC50 [4]: > 1000 nM

Cc1ccc(S(=O)(=Nc2ccc(F)cc2)NC(=O)Nc2c3c(cc4c2CCC4)CCC3)cc1 (stereo unspecified)
IC50 [4]: > 1000 nM

Cc1ccc(S(=O)(=O)NC(=O)C(O)c2c3c(cc4c2CCC4)CCC3)cc1 (stereo unspecified)
IC50 [4]: > 1000 nM

CC(=O)N=S(=O)(NC(=O)Nc1c2c(cc3c1CCC3)CCC2)c1ccc(C)cc1 (stereo unspecified)
IC50 [4]: > 1000 nM

N#CC(NC(=O)Nc1c2c(cc3c1CCC3)CCC2)c1ccccc1 (stereo unspecified)
IC50 [4]: > 1000 nM | inhibition [5]: < 50%

N#CN=S(=O)(NC(=O)Nc1c2c(cc3c1CCC3)CCC2)c1cccnc1 (stereo unspecified)
half-life [1]: 1.66 h | AUC at 24 h [2]: 1280 ng·h/mL | bioavailability [3]: 24%

Cc1ccc(S(=O)(=O)Nc2c(Nc3c4c(cc5c3CCC5)CCC4)c(=O)c2=O)cc1
IC50 [4]: > 1000 nM

Cc1ccc(S(=O)(=O)NC(=O)Cc2c3c(cc4c2CCC4)CCC3)cc1
IC50 [4]: > 1000 nM

Cc1ccc(S(=O)(=Nc2ccn[nH]2)NC(=O)Nc2c3c(cc4c2CCC4)CCC3)cc1 (stereo unspecified)
IC50 [4]: > 1000 nM

N#CN=S(=O)(NC(=O)Nc1c2c(cc3c1CCC3)CCC2)c1cccc(C#N)c1 (stereo unspecified)
half-life [1]: 1.13 h | AUC at 24 h [2]: 1200 ng·h/mL | bioavailability [3]: 40%

N#CN=S(=O)(NC(=O)Nc1c2c(cc3c1CCC3)CCC2)c1ccccn1 (stereo unspecified)
inhibition in vivo at 10 mg/kg (Mus musculus): 57% | half-life [1]: 5.2 h | AUC at 24 h [2]: 8200 ng·h/mL | bioavailability [3]: 97%

Cc1ccc(S(=O)(=O)NC(=O)C(=O)Nc2c3c(cc4c2CCC4)CCC3)cc1
IC50 [4]: > 1000 nM
